Test results from ChEMBL document CHEMBL5653608 (Br J Pharmacol, 2011).
Calls of active or inactive are those of the source. The calls are words filed in the database; no cut-off is given here.

Experiments:
[1] = molecular target: T1, Prostaglandin E2 receptor EP1 subtype (Homo sapiens, UniProt P34995); assay: Antagonist activity at human EP1 receptor expressed in CHO cells assessed as increase in cAMP level incubated for 30 mins followed by agonist addition measured after 90 mins; type: functional, cell-based
T1 sequence (P34995 whole entry): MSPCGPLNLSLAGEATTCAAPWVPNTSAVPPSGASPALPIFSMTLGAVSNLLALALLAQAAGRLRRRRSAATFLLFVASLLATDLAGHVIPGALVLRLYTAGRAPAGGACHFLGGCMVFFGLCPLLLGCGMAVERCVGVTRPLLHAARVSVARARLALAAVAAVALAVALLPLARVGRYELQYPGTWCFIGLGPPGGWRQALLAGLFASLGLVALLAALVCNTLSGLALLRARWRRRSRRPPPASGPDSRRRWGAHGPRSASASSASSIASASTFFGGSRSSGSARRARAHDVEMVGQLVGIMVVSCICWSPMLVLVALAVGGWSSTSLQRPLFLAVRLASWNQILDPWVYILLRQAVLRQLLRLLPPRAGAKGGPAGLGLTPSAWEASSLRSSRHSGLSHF

[2] = molecular target: T1, Prostaglandin E2 receptor EP1 subtype; assay: Agonist activity at human EP1 receptor expressed in CHO cells incubated for 30 mins; type: functional, cell-based
[3] = molecular target: T2, Prostaglandin E2 receptor EP3 subtype (Homo sapiens, UniProt P43115); assay: Antagonist activity at human EP3 receptor expressed in CHO cells assessed as increase in cAMP level incubated for 30 mins followed by agonist addition measured after 90 mins; type: functional, cell-based
T2 sequence (P43115 whole entry): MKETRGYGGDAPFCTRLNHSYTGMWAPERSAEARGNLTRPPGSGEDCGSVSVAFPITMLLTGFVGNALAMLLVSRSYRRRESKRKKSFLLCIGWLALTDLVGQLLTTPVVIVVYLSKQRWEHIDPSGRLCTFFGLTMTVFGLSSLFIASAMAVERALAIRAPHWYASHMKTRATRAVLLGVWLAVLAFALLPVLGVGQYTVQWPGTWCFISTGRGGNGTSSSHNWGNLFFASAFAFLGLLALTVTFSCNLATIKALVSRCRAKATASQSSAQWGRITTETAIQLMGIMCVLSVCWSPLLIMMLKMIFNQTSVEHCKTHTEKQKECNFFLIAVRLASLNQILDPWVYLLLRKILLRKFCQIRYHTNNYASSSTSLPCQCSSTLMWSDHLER

[4] = molecular target: T2, Prostaglandin E2 receptor EP3 subtype; assay: Agonist activity at human EP3 receptor expressed in CHO cells incubated for 30 mins; type: functional, cell-based
[5] = molecular target: Prostaglandin E2 receptor EP4 subtype (Homo sapiens, UniProt P35408); assay: Agonist activity at human EP4 receptor expressed in CHO cells incubated for 30 mins; type: functional, cell-based
Summary of the method: (§1)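 Reporter CHO cells (CRE β-lactamase host) stably expressing the human receptor, suspended in DMEM at 1 × 10^6 cells/mL. Compound in PBS/DMSO/pluronic buffer, preincubated with cells for 30 min at 37°C. In antagonist mode, agonist was then added for 90 min at 37°C; agonist mode used buffer instead. Cells were lysed by freezing, and cAMP was read by DiscoveRx enzyme-fragment luminescence after 4–20 h. Four-parameter logistic fit.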

[6] = molecular target: T3, Prostaglandin D2 receptor (Homo sapiens, UniProt Q13258); assay: Antagonist activity at human DP1 receptor expressed in CHO cells incubated for 30 mins followed by agonist addition measured after 90 mins; type: functional, cell-based; summary of the method: as §1
T3 sequence (Q13258 whole entry): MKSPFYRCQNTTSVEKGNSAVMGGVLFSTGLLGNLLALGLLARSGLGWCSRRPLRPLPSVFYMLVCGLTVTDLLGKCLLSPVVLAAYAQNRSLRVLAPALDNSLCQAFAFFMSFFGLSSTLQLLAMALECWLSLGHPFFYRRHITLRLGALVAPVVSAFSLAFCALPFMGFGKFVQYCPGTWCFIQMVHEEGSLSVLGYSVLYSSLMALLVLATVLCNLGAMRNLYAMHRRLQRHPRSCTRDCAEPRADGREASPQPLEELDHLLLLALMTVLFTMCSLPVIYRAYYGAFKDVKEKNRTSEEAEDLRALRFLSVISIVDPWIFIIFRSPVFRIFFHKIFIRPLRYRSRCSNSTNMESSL

[7] = molecular target: T4, Prostaglandin D2 receptor 2 (Homo sapiens, UniProt Q9Y5Y4); assay: Antagonist activity at human CRTH2 receptor incubated for 30 mins followed by agonist addition measured after 90 mins; type: functional
T4 sequence (Q9Y5Y4 whole entry): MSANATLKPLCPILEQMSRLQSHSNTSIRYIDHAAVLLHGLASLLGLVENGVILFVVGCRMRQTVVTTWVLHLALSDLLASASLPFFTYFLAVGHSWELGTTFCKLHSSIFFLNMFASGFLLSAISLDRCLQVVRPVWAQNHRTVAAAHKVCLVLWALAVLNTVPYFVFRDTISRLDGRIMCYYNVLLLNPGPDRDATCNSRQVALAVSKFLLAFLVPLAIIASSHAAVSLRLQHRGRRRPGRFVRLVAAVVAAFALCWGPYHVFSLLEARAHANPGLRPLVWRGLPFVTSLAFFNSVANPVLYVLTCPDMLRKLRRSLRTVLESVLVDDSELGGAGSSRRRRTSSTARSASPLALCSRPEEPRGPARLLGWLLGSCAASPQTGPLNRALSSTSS
Summary of the method: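 CHO reporter cells expressing human CRTH2, run in the DiscoveRx cAMP format. Compound preincubated with cells for 30 min at 37°C, then cells were stimulated with 8 µM forskolin plus agonist for 90 min at 37°C. Cells were lysed at −80°C and cAMP was read by luminescence. IC50 from an unconstrained four-parameter logistic fit.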

[8] = molecular target: Prostacyclin receptor (Homo sapiens, UniProt P43119); assay: Displacement of [3H]-Iloprost from human IP receptor assessed as inhibition constant incubated for 2 hrs by TopCount NXT counter based analysis
Summary of the method: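 Radioligand displacement with [3H]iloprost (20 µL of a 100 nM stock), using HEK membranes expressing human IP (10 µg per well). Buffer was 10 mM HEPES, 10 mM MgCl2, 1 mM EDTA, pH 7.4, with top concentration 10 µM. Nonspecific binding was defined with 10 µM carbacyclin. Incubated 2 h at room temperature with shaking, then filtered on GF/B, washed cold and counted by scintillation. FP, TP and LTB4 assays were run externally.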

[9] = molecular target: Prostaglandin F2-alpha receptor (Homo sapiens, UniProt P43088); assay: Displacement of [3H]-Iloprost from human FP receptor assessed as inhibition constant incubated for 2 hrs by TopCount NXT counter based analysis
[10] = molecular target: T5, Thromboxane A2 receptor (Homo sapiens, UniProt P21731); assay: Displacement of [3H]-Iloprost from human TP receptor assessed as inhibition constant incubated for 2 hrs by TopCount NXT counter based analysis
T5 sequence (P21731 whole entry): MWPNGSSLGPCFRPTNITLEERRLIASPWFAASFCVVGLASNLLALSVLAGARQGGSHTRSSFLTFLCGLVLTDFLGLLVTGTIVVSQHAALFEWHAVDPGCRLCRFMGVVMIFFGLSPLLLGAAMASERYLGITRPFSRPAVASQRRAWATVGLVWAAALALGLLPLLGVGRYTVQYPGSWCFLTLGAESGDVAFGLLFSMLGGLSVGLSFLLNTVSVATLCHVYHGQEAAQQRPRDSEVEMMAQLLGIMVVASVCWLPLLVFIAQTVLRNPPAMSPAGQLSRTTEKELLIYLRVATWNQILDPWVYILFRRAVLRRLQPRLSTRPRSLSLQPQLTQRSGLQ

[11] = Displacement of [3H]-Iloprost from human LTB4 receptor assessed as inhibition constant incubated for 2 hrs by TopCount NXT counter based analysis
[12] = Inhibition of EFS-induced contraction of human myometrium assessed as butaprost IC50 at 10 nM incubated for 60 mins (reference value: 27.8 nM); type: functional, tissue-based
Summary of the method: (§2)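 Human myometrial strips (donors aged 24–76) in a 15 mL Krebs bath at 37°C, under EFS at 15 V, 1.5 ms pulses, 10 s every 100 s, at a submaximal 15 Hz. Antagonist (10 or 100 nM) or vehicle was equilibrated for 60 min. Cumulative butaprost (0.1 nM–10 µM) or PGE2 (0.1 nM–3 µM) was given for at least five EFS responses per concentration. pKB was calculated from same-donor concentration ratios.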

[13] = Inhibition of EFS-induced contraction of human myometrium assessed as butaprost IC50 at 100 nM incubated for 60 mins (reference value: 27.8 nM); type: functional, tissue-based; summary of the method: as §2
[14] = molecular target: Prostaglandin E2 receptor EP2 subtype (Canis lupus familiaris) (UniProt Q9XT82); assay: Binding affinity to dog bronchiole EP2 receptor assessed as equilibrium binding constant incubated for 30 mins followed by agonist addition measured after 90 mins; type: tissue-based; conditions: filed as antagonist, time 120.0 min
[15] = molecular target: Prostaglandin E2 receptor EP2 subtype (Mus musculus) (UniProt Q62053); assay: Binding affinity to mouse trachea EP2 receptor assessed as equilibrium binding constant incubated for 30 mins followed by agonist addition measured after 90 mins; type: tissue-based; conditions: filed as antagonist, time 120.0 min
[16] = species: Canis lupus familiaris; assay: Induction of relaxation in PGE2-induced carbachol pre-contracted rings of Beagle dog bronchioles at 3 to 100 nM incubated for 1 hr; type: functional, tissue-based; conditions: Bronchiole, dose 3-100 nM
Summary of the method: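 Beagle bronchiole rings held at 1 g tension in Krebs at 37°C (with propranolol and phentolamine), primed with 80 mM KCl. Rings were precontracted with 1 µM carbachol, then antagonist (3–100 nM) or vehicle was equilibrated for 1 h. Cumulative PGE2 relaxation curves followed, with final 10 µM nifedipine defining maximal relaxation. KB by the Lew and Angus method.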

[17] = Induction of relaxation in PGE2-induced carbachol pre-contracted C57BL/6 mouse trachea incubated for 30 mins; type: functional, tissue-based
Summary of the method: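 Male C57BL/6 tracheal rings at 0.35 g tension in Krebs (95% O2/5% CO2, 37°C). Rings were precontracted with 10 µM carbachol before cumulative half-log PGE2 (0.1 nM–30 µM). Curves were repeated in the same ring after 30 min with 3 nM antagonist or DMSO, and 10 µM forskolin set maximal relaxation. pKB = log(CR−1) − log[B].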

[18] = Induction of relaxation in PGE2-induced carbachol pre-contracted C57BL/6 mouse trachea at 1 to 3 uM incubated for 30 mins relative to control (reference value: 11 +/- 3.2%); type: functional; design: scale not given: the % may be the effect or the level left; conditions: dose 1-3 µM, 0.5 h
[19] = Induction of relaxation in PGE2-induced carbachol pre-contracted C57BL/6 mouse trachea at 100 nM incubated for 30 mins relative to control (reference value: 11 +/- 3.2%); type: functional; design: scale not given: the % may be the effect or the level left; conditions: 0.5 h
[20] = tested on: Rattus norvegicus; assay: Effect on butaprost induced cutaneous blood flow in po dosed Sprague-Dawley rat measured upto 95 mins; type: functional, organism-based; conditions: dose 1-10 mg/kg
Summary of the method: (§3)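 Sprague Dawley rats (442–515 g) dosed orally with compound or vehicle (0.5% methylcellulose/0.1% Tween 80, 1 mL/kg). About 1 h 25 min later rats were placed under isoflurane and the abdomen shaved. Baseline laser Doppler scans were taken every 5 min for 35 min. Then 10 µL s.c. PGE2 (3 µg/mL) or butaprost (30 µg/mL) was injected, and scanning continued 60 min. Responses were vehicle-subtracted and normalized to the final three baselines. Peak and AUC0–60 were calculated.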

[21] = tested on: Rattus norvegicus; assay: Effect on butaprost-induced cutaneous blood flow in Sprague-Dawley rat assessed as reduction in mean cutaneous blood flow peak response at 10 mg/kg, po measured upto 95 mins; type: functional; design: scale not given: the % may be the effect or the level left; conditions: 1.583 h; summary of the method: as §3
[22] = tested on: Rattus norvegicus; assay: Effect on butaprost-induced cutaneous blood flow in Sprague-Dawley rat assessed as reduction in mean cutaneous blood flow peak response by measuring AUC(0 to 60 mins) at 10 mg/kg, po measured upto 95 mins; type: functional; design: scale not given: the % may be the effect or the level left; conditions: 1.583 h; summary of the method: as §3
[23] = Free plasma concentration in Sprague-Dawley rat at 1 to 10 mg/kg, po measured after 1.5 hrs; type: ADME, organism-based; conditions: in vivo, dose 1-10 mg/kg
[24] = Free plasma concentration in Sprague-Dawley rat at 1 to 10 mg/kg, po measured after 3 hrs; type: ADME, organism-based; conditions: in vivo, dose 1-10 mg/kg
[25] = Clearance in Sprague-Dawley rat at 1 mg/kg, po; type: ADME, organism-based; conditions: in vivo
[26] = Volume of distribution in Sprague-Dawley rat at 1 mg/kg, po; type: ADME, organism-based; conditions: in vivo
[27] = Terminal half life in Sprague-Dawley rat at 1 mg/kg, po; type: ADME, organism-based; conditions: in vivo, read-out: beta t1/2 (converted)
[28] = Oral bioavailability in Sprague-Dawley rat at 1 mg/kg; type: ADME, organism-based; conditions: in vivo
[29] = species: Mus musculus; assay: Induction of relaxation in PGE2-induced carbachol pre-contracted C57BL/6 mouse trachea at 1 to 3 nM incubated for 30 mins; conditions: dose 1-3 nM

Chain of Prostacyclin receptor (P43119 whole entry): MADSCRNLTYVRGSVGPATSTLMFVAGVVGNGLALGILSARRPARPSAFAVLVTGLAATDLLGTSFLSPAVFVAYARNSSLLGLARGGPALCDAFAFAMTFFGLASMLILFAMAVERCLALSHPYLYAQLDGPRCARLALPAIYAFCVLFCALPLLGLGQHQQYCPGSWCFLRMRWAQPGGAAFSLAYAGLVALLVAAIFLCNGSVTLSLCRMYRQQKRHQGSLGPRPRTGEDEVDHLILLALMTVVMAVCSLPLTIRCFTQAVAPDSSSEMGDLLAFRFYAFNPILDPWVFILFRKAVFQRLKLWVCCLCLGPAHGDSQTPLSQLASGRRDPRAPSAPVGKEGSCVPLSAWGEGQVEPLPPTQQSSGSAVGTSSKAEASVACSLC
Chain of Prostaglandin E2 receptor EP2 subtype (Canis lupus familiaris) (Q9XT82 whole entry): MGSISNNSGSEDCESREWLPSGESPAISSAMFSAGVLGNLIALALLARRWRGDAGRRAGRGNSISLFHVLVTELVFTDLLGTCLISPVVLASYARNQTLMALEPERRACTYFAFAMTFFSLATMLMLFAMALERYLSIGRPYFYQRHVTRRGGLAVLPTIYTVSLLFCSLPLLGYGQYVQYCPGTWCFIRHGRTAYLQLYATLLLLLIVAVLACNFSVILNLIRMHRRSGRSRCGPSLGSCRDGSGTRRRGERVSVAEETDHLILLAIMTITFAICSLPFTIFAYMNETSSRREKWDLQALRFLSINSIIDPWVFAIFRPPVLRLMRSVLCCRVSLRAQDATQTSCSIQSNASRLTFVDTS
Chain of Prostaglandin F2-alpha receptor (P43088 whole entry): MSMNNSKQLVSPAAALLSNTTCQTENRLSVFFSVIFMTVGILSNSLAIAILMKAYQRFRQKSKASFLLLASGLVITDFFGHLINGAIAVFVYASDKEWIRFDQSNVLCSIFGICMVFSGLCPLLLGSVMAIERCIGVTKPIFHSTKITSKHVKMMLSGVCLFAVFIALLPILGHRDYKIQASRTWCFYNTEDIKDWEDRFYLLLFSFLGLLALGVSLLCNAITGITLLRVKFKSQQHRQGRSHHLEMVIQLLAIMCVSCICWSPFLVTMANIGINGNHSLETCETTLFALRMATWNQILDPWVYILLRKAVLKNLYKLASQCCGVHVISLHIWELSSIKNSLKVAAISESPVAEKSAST
Chain of Prostaglandin E2 receptor EP2 subtype (Mus musculus) (Q62053 whole entry): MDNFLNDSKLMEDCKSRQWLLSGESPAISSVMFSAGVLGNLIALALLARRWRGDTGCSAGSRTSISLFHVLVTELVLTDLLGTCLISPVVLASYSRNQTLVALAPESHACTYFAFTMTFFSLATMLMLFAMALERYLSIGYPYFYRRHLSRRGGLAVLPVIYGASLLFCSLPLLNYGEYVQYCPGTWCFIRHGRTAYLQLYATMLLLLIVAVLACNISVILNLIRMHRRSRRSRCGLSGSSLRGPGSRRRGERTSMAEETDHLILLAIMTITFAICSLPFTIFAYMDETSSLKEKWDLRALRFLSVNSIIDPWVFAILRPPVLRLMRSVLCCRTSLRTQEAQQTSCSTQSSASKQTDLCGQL
Chain of Prostaglandin E2 receptor EP4 subtype (P35408 whole entry, the tested form may be a part): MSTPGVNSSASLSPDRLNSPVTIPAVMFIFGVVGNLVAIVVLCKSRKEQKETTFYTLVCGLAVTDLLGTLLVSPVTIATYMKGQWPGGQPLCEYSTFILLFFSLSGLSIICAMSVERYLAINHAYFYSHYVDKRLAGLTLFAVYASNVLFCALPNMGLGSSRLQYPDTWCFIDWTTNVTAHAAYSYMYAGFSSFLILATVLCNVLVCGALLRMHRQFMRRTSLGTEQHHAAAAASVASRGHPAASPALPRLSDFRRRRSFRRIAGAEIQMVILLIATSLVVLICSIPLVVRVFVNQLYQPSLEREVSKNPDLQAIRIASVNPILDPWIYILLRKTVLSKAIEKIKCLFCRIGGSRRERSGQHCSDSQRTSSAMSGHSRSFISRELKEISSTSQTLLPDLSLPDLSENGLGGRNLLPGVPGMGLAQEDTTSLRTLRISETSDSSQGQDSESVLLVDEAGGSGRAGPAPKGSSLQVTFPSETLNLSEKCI

IC50 [1]: > 10 µM
EC50 [2]: > 10 µM
IC50 [3]: > 10 µM
EC50 [4]: > 10 µM
EC50 [5]: > 33.3 µM
IC50 [6]: > 32.8 µM
IC50 [7]: 32 µM
Ki [8]: > 10 µM
Ki [9]: > 10 µM
Ki [10]: > 10 µM
Ki [11]: 4.8 µM
IC50 [12]: 0.054 µM
IC50 [13]: 0.353 µM
Kb [14]: 0.0025 µM
Kb [15]: 0.0013 µM
IC50 [17]: 0.0027 µM
Cp(f) [23]: 170 nM
Cp(f) [24]: 94 nM
CL/F [25]: 0.3 mL/min/kg
Vd [26]: 0.1 L/kg
half-life [27]: 8.8 h
bioavailability [28]: 78%
SMILES: COc1ccc2cc(OCC3(C(=O)O)CN(C(=O)c4ccc(F)cc4)C3)ccc2c1 [PF-04418948]
Activity [16]: Active
Activity [18]: 73.5%
Activity [19]: 106.8%
Activity [20]: Dose-Dependent Effect
Activity [21]: 41%
Activity [22]: 61%
Activity [29]: Active
